According to ChEMBL document CHEMBL3608261, “Metabolically programmed iron chelators” (Bioorg Med Chem, 2015):

Key:
Sapajus apella [1] = experiment: Iron clearing efficiency in bile duct cannulated Cebus apella assessed as clearance of iron in urine at 75 umol/kg, po […] relative to control; type: functional
Sapajus apella [2] = experiment: Iron clearing efficiency in bile duct cannulated Cebus apella assessed as clearance of iron in feces at 150 umol/kg, po measured at 3 hrs intervals for up to 48 hrs relative to control; type: functional
Sapajus apella [3] = experiment: Iron clearing efficiency in bile duct cannulated Cebus apella assessed as clearance of iron at 150 umol/kg, po measured at 3 hrs intervals for up to 48 hrs relative to control; type: functional
Sapajus apella [4] = experiment: Iron clearing efficiency in bile duct cannulated Cebus apella assessed as clearance of iron in urine at 150 umol/kg, po measured at 3 hrs intervals for up to 48 hrs relative to control; type: functional
Rattus norvegicus [5] = experiment: Iron clearing efficiency in bile duct cannulated Sprague-Dawley rat assessed as clearance of iron at 300 umol/kg, po measured at 3 hrs intervals for up to 48 hrs relative to control; type: functional
How it was run: (§1)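 Non-iron-overloaded male Sprague-Dawley rats (400–450 g) with cannulated bile ducts received 300 µmol/kg po or sc. […] Bile was sampled every 3 h for up to 48 h and urine at 24 h intervals. ICE = (treated minus control iron excretion) / theoretical output (2:1 ligand:Fe) × 100 over 48 h. Mean ± SEM.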

Rattus norvegicus [6] = experiment: Drug metabolism in Sprague-Dawley rat pancreas assessed as (S)-4'-(HO)-DADFT-PEAA level at 300 umol/kg, sc up to 8 hrs by HPLC analysis; type: ADME, organism-based; details: in vivo
How it was run: (§2)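 Male Sprague-Dawley rats (250–350 g) got a single sc dose of the monosodium salt at 300 µmol/kg, n=3 per time point. They were killed with CO2 at 0.5, 1, 2, 4 and 8 h. Citrated cardiac-puncture blood was spun to plasma, and liver, kidney, heart and pancreas were frozen. Tissue was homogenized 1:1 in water, given a methanol rinse, held 30 min at −20 °C, centrifuged and filtered. Read-out was reversed-phase HPLC, UV 310 nm.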

Rattus norvegicus [7] = experiment: Drug metabolism in Sprague-Dawley rat kidney assessed as (S)-4'-(HO)-DADFT-PEAA level at 300 umol/kg, sc up to 8 hrs by HPLC analysis; type: ADME, organism-based; details: in vivo; how it was run: as §2
Rattus norvegicus [8] = experiment: Drug metabolism in Sprague-Dawley rat heart assessed as (S)-4'-(HO)-DADFT-PEAA level at 300 umol/kg, sc up to 8 hrs by HPLC analysis; type: ADME, organism-based; details: in vivo; how it was run: as §2
Sapajus apella [9] = experiment: Iron clearing efficiency in bile duct cannulated Cebus apella assessed as clearance of iron in bile at 75 umol/kg, po measured at 3 hrs intervals for up to 48 hrs relative to control; type: functional
Rattus norvegicus [10] = experiment: Drug metabolism in Sprague-Dawley rat plasma assessed as (S)-4'-(HO)-DADFT-PEAA level at 300 umol/kg, sc after 8 hrs by HPLC analysis; type: ADME, organism-based; details: in vivo; how it was run: as §2
Rattus norvegicus [11] = experiment: Iron clearing efficiency in bile duct cannulated Sprague-Dawley rat assessed as clearance of iron in urine at 300 umol/kg, po measured at 3 hrs intervals for up to 48 hrs relative to control; type: functional
Rattus norvegicus [12] = experiment: Iron clearing efficiency in bile duct cannulated Sprague-Dawley rat assessed as clearance of iron in bile at 300 umol/kg, po measured at 3 hrs intervals for up to 48 hrs relative to control; type: functional; how it was run: as §1
Rattus norvegicus [13] = experiment: Iron clearing efficiency in bile duct cannulated Sprague-Dawley rat assessed as clearance of iron in bile at 300 umol/kg, sc measured at 3 hrs intervals for up to 48 hrs relative to control; type: functional; how it was run: as §1
Sapajus apella [14] = experiment: Iron clearing efficiency in bile duct cannulated Cebus apella assessed as clearance of iron in bile at 75 umol/kg, sc measured at 3 hrs intervals for up to 48 hrs relative to control; type: functional
Rattus norvegicus [15] = species: Rattus norvegicus; experiment: Iron clearing efficiency in bile duct cannulated Sprague-Dawley rat assessed as […] for up to 48 hrs relative to control; type: functional, Urine
Sapajus apella [16] = experiment: Iron clearing efficiency in bile duct cannulated Cebus apella assessed as clearance of iron in urine at 75 umol/kg, sc […] relative to control; type: functional
[17] = Performance ratio, ratio of iron clearing efficiency in […] at 75 umol/kg, po to iron clearing efficiency in bile duct cannulated Sprague-Dawley rat at 300 umol/kg, po; type: functional
How it was run: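 Performance ratio = mean ICE in iron-overloaded Cebus apella (75 µmol/kg) divided by mean ICE in bile duct-cannulated rats (300 µmol/kg), by the same route.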

Sapajus apella [18] = experiment: Iron clearing efficiency in bile duct cannulated Cebus apella assessed as clearance of iron in urine at 150 umol/kg, sc measured at 3 hrs intervals for up to 48 hrs relative to control; type: functional
Rattus norvegicus [19] = experiment: Iron clearing efficiency in bile duct cannulated Sprague-Dawley rat assessed as clearance of iron in urine at 150 umol/kg, sc measured at 3 hrs intervals for up to 48 hrs relative to control; type: functional
Sapajus apella [20] = experiment: Iron clearing efficiency in bile duct cannulated Cebus apella assessed as clearance of iron in feces at 150 umol/kg, sc measured at 3 hrs intervals for up to 48 hrs relative to control; type: functional
Rattus norvegicus [21] = experiment: Iron clearing efficiency in bile duct cannulated Sprague-Dawley rat assessed as clearance of iron at 150 umol/kg, sc measured at 3 hrs intervals for up to 48 hrs relative to control

With `COCCOCCOc1ccc(C2=N[C@@](C)(C(=O)[O-])CS2)c(O)c1.[Na+]` the Activity (Sapajus apella [1]) was 17%.
In the case of `C[C@]1(C(=O)O)CSC(c2cccc(O)c2O)=N1`, the Activity (Sapajus apella [2]) is reported as 83%, the Activity (Sapajus apella [3]) is reported as 23.1% and the Activity (Sapajus apella [4]) is reported as 17%.
Compound `COc1ccc(C2=N[C@@](C)(C(=O)O)CS2)c(O)c1` has an Activity (Rattus norvegicus [5]) of 6.6%.
With `C[C@]1(C(=O)O)CSC(c2ccc(OCCOCCO)cc2O)=N1` the Drug metabolism (Rattus norvegicus [6]) was “metabolite_detected”, the Drug metabolism (Rattus norvegicus [7]) was “metabolite_detected” and the Activity (Sapajus apella [1]) was 46%. For the same compound, the Drug metabolism (Rattus norvegicus [8]) was “metabolite_detected”, the Activity (Sapajus apella [9]) was 54% and the Drug metabolism (Rattus norvegicus [10]) was “metabolite_notdetected”. It also gave an Activity (Rattus norvegicus [11]) of 2% and an Activity (Rattus norvegicus [12]) of 98%.
For `C[C@]1(C(=O)O)CSC(c2ccc(OCCOCC(=O)O)cc2O)=N1`, the Activity (Sapajus apella [1]) was 49%, the Activity (Sapajus apella [9]) was 51% and the Activity (Rattus norvegicus [11]) was 0%. For the same compound, the Activity (Rattus norvegicus [12]) was 100%.
Compound `COCCCCCCOc1ccc(C2=N[C@@](C)(C(=O)O)CS2)c(O)c1` has an Activity (Rattus norvegicus [11]) of 1% and an Activity (Rattus norvegicus [12]) of 99%.
Work on `C[C@]1(C(=O)O)CSC(c2ccc(OCCCCCC(=O)O)cc2O)=N1` yielded an Activity (Sapajus apella [1]) of 18%, an Activity (Sapajus apella [9]) of 82% and an Activity (Rattus norvegicus [11]) of 6%. It also gave an Activity (Rattus norvegicus [12]) of 94%.
Compound `C[C@]1(C(=O)O)CSC(c2ccc(OCCCC(=O)O)cc2O)=N1` has an Activity (Sapajus apella [1]) of 3%, an Activity (Sapajus apella [9]) of 97% and an Activity (Rattus norvegicus [11]) of 11%. The Activity (Rattus norvegicus [12]) was 89%.
Compound `C[C@]1(C(=O)O)CSC(c2ccc(OCC(=O)O)cc2O)=N1` has an Activity (Sapajus apella [1]) of 40%, an Activity (Sapajus apella [9]) of 60% and an Activity (Rattus norvegicus [11]) of 11%. The Activity (Rattus norvegicus [12]) was 89%.
In the case of `C[C@]1(C(=O)[O-])CSC(c2ccc(OCCOCC(=O)O)cc2O)=N1.[Na+]`, the Activity (Rattus norvegicus [13]) is reported as 99%, the Activity (Sapajus apella [14]) is reported as 84% and the Activity (Rattus norvegicus [15]) is reported as 1%. For the same compound, the Activity (Sapajus apella [16]) was 16%.
In the case of `C[C@]1(C(=O)[O-])CSC(c2ccc(OCCCCCC(=O)O)cc2O)=N1.[Na+]`, the Activity (Rattus norvegicus [13]) is reported as 96%, the Ratio [17] is reported as 1.2 and the Activity (Sapajus apella [14]) is reported as 69%. It also gave an Activity (Rattus norvegicus [15]) of 4% and an Activity (Sapajus apella [16]) of 31%.
`C[C@]1(C(=O)[O-])CSC(c2ccc(OCCCC(=O)O)cc2O)=N1.[Na+]` gave an Activity (Rattus norvegicus [13]) of 95%, an Activity (Sapajus apella [14]) of 78% and an Activity (Rattus norvegicus [15]) of 5%. The Activity (Sapajus apella [16]) was 22%.
With `C[C@]1(C(=O)[O-])CSC(c2ccc(OCC(=O)O)cc2O)=N1.[Na+]` the Activity (Rattus norvegicus [13]) was 94%, the Activity (Sapajus apella [14]) was 53% and the Activity (Sapajus apella [16]) was 47%.
With `COCCOCCOCCOc1ccc(C2=N[C@@](C)(C(=O)O)CS2)c(O)c1` the Activity (Rattus norvegicus [5]) was 5.5%.
For `COCCOCCOCCOc1cccc(C2=N[C@@](C)(C(=O)O)CS2)c1O` [DEFERITAZOLE], the Activity (Sapajus apella [2]) was 95%, the Activity (Sapajus apella [3]) was 23% and the Activity (Sapajus apella [4]) was 5%.
Compound `CC(=O)N(O)CCCCCNC(=O)CCC(=O)N(O)CCCCCNC(=O)CCC(=O)N(O)CCCCCN` [DEFEROXAMINE] has an Activity (Sapajus apella [18]) of 55%, an Activity (Rattus norvegicus [19]) of 26% and an Activity (Sapajus apella [20]) of 45%. The Activity (Rattus norvegicus [21]) was 74%.
